Assay results reported in ChEMBL document CHEMBL2163314, “Potent aminocyclitol glucocerebrosidase inhibitors are subnanomolar pharmacological chaperones for treating gaucher disease” (J Med Chem, 2012).

What was measured:
[1] = molecular target: T1, Non-lysosomal glucosylceramidase (Mus musculus) (UniProt Q69ZF3); experiment: Inhibition of GBA2 activity in mouse tissue homogenate at 5 uM
T1 sequence (whole entry): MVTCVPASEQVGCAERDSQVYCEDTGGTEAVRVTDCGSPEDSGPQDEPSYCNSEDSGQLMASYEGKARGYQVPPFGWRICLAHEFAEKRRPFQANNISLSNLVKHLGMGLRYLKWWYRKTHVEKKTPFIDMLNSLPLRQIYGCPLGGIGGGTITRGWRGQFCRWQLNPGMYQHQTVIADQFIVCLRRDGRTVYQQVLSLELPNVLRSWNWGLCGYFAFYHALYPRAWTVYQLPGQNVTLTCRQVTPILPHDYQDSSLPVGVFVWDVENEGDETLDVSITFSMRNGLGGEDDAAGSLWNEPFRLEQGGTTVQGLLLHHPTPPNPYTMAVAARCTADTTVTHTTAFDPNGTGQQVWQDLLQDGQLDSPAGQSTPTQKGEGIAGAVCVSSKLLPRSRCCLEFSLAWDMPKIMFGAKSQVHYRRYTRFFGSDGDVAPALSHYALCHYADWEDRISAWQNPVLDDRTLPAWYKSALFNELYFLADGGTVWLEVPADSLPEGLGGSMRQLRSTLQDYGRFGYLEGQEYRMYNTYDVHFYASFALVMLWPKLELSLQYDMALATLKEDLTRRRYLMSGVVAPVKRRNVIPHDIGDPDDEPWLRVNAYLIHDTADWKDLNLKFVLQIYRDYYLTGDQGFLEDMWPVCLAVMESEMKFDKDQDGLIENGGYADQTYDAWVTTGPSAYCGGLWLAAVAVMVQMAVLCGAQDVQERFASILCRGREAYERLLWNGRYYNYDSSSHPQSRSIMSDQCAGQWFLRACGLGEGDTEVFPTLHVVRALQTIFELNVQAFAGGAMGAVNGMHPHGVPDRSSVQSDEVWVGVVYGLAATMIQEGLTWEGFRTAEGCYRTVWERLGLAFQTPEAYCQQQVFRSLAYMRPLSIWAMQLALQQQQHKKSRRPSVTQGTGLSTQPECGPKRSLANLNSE
Method in brief: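 Mouse tissue homogenates were used to separate nonlysosomal GBA2 from lysosomal GCase β-glucosidase activity. Compounds were screened at 50 and 5 μM with 3 mM substrate. Two independent experiments, each run in duplicate.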

[2] = test system: T2, Lysosomal acid glucosylceramidase (Homo sapiens), P04062 [N409S]; experiment: Agonist activity at glucosylceramidase N370S mutant in lymphoblast obtained from Gaucher disease patient using 4-methylumbelliferyl-beta-D-glucopyranoside as substrate preincubated at 1 uM for 3 days measured 2 hrs post substrate addition by fluorescence assay relative to untreated control; format: functional
T2 sequence (whole entry): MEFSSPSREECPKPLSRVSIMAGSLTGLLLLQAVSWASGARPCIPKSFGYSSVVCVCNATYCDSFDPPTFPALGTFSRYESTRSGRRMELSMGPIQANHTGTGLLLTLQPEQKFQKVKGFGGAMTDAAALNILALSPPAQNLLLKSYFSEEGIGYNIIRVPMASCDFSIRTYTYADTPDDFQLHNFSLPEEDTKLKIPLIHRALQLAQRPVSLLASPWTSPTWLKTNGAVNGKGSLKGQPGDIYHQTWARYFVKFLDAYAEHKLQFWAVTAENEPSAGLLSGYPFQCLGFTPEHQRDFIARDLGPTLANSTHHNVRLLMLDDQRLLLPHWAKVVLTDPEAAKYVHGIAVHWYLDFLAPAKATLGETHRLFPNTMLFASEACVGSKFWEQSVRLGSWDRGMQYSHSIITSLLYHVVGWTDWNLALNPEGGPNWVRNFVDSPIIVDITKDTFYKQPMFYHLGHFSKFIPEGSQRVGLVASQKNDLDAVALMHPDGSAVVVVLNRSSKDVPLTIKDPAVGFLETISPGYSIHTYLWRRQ
Method in brief: (§1)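 Patient-derived N370S homozygous lymphoblasts (RPMI-1640, 15% FBS, 37 °C, 5% CO2; passages 5–16) seeded at 2 × 10^5 cells/well, exposed to compound for 3 days. Cells washed in PBS and lysed in water by sonication. Homogenate incubated with 6 mM 4-MU-β-glucoside in 0.1 M citrate phosphate pH 5.2 with 0.25% taurocholate and 0.1% Triton X-100, 37 °C, 2 h. Fluorescence read at 355/460 nm; activity normalized to untreated cells; triplicate.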

[3] = test system: T2, Lysosomal acid glucosylceramidase (Homo sapiens), P04062 [N409S]; experiment: Agonist activity at glucosylceramidase N370S mutant in lymphoblast obtained from Gaucher disease patient using 4-methylumbelliferyl-beta-D-glucopyranoside as substrate preincubated at 1 nM for 3 days measured 2 hrs post substrate addition by fluorescence assay relative to untreated control; format: functional; method in brief: as §1
[4] = Agonist activity at glucosylceramidase […] mutant in lymphoblast obtained from Gaucher disease patient using 4-methylumbelliferyl-beta-D-glucopyranoside as substrate preincubated at 5 nM for 3 days measured 2 hrs post substrate addition by fluorescence assay relative to untreated control; format: functional, Homo sapiens
Method in brief: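 L444P homozygous lymphoblasts from a GD type 2 patient, cultured in RPMI-1640 with 15% FBS at 37 °C, 5% CO2, seeded 2 × 10^5 cells/well and treated 3 days. Sonicated water lysate assayed with 6 mM 4-MU-β-glucoside at pH 5.2 (citrate phosphate, taurocholate, Triton X-100), 37 °C for 2 h. Fluorescence at 355/460 nm, relative to untreated cells; triplicate.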

[5] = Agonist activity at glucosylceramidase […] mutant in lymphoblast obtained from Gaucher disease patient using 4-methylumbelliferyl-beta-D-glucopyranoside as substrate preincubated at 100 nM for 3 days measured 2 hrs post substrate addition by fluorescence assay relative to untreated control; format: functional, Homo sapiens
Method in brief: (§2)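 Homozygous L444P GD type 2 patient-derived lymphoblasts (GM08752) in RPMI-1640 with 15% FBS, seeded at 2 × 10^5 cells/well and exposed to compound for 3 days. Cells were washed with PBS and sonicated in water. Homogenate was assayed with 6 mM 4-methylumbelliferyl-β-D-glucopyranoside in 0.1 M citrate phosphate, pH 5.2, with 0.25% taurocholate and 0.1% Triton X-100, for 2 h at 37 °C. Fluorescence read at 355/460 nm, normalized to untreated cells, triplicate.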

[6] = Agonist activity at glucosylceramidase […] mutant in lymphoblast obtained from Gaucher disease patient using 4-methylumbelliferyl-beta-D-glucopyranoside as substrate preincubated at 1 uM for 3 days measured 2 hrs post substrate addition by fluorescence assay relative to untreated control; format: functional, Homo sapiens; method in brief: as §2

CCCCCCCCCN[C@@H]1[C@H](O)[C@@H](O)[C@H](O)[C@@H](O)[C@@H]1O
inhibition [1]: 69%

CCCCCCCCCN[C@H]1[C@H](O)[C@@H](O)[C@H](O)[C@@H](O)[C@@H]1OCCCCCCCCC.Cl
fold change (FC) [2]: 1.4 | inhibition [3]: 90% | fold change (FC) [4]: 1.2

CCCCCCCCCN[C@H]1[C@H](O)[C@@H](O)[C@H](O)[C@@H](O)[C@H]1OCCCCCCCCC.Cl
fold change (FC) [3]: 1.9

CCCCCCCCCN[C@@H]1[C@H](O)[C@H](O)[C@@H](O)[C@H](O)[C@H]1O.Cl
fold change (FC) [5]: 1.2

CCCCCCCCCN[C@H]1[C@H](O)[C@@H](O)[C@H](O)[C@@H](O)[C@@H]1OC.Cl
fold change (FC) [6]: 1.5

CCCCCCCCCN[C@H]1[C@H](O)[C@@H](O)[C@H](O)[C@@H](O)[C@H]1OC.Cl
fold change (FC) [2]: 2

CCCCCCCCCO[C@H]1[C@@H](N)[C@H](O)[C@@H](O)[C@H](O)[C@H]1O.Cl
fold change (FC) [5]: 1.3
